Compound activity: PubChem, The Scripps Research Institute Molecular Screening Center
A selection: hits, their analogues and other compounds. The true share with any hit is near 3.1%.
GPR7 antag = human neuropeptides B/W receptor 1 antagonism | 1.1% of 290,000 active | inhibition, % at 4.4 µM | P48145 | GPR7-expressing cells, fluorescence antagonist assay; in the data active = inhibition above about 16%, passing the limit was not always enough;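 note: cells stimulated with the agonist NPW; 0% = agonist with vehicle and 100% = vehicle without agonist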
OX1R antag-1 = antagonists of human orexin 1 receptor; CHO/OX1R cells, Fluo-8 calcium fluorescence, orexin A; inhibition, % at 5 µM; 0.43% of 330,000 active;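 active = inhibition above its plate's threshold, mean inhibition of all tested compounds on the plate plus 3 SD, cut at about 37% in these data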;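 note: 0% = orexin A challenge wells and 100% = SB-334867-A antagonist wells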
Target sequence (O43613 whole entry, looked up): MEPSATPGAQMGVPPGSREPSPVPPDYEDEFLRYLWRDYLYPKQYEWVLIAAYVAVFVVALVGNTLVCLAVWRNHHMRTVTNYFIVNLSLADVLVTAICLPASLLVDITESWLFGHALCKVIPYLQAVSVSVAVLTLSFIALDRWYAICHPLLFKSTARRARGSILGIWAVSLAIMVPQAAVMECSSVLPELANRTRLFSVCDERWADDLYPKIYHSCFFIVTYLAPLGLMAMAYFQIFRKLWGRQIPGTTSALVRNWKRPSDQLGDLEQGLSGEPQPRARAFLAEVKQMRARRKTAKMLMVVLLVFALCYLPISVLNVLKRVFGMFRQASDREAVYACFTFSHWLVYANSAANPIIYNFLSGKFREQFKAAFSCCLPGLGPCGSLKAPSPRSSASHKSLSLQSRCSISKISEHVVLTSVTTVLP
OX1R antag-2 = antagonists of human orexin 1 receptor (OX1R) | O43613 | OX1R-expressing cells, FRET antagonist read-out | inhibition, % at 6.6 µM | 1.8% of 330,000 active; in the data active = inhibition mostly above about 38%, no sharp cut-off; inactive = mostly below about 40%;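 note: 0% = agonist challenge alone and 100% = reference antagonist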
GalR3 antag = blocks the human galanin receptor 3; O60755; HEK293 GalR3-CNG cAMP membrane potential fluorescence; galR3 body fused to GalR1 C-terminus; inhibition, % at 3 µM; 0.44% of 360,000 active;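 active = inhibition above the screen-wide average plus 3 SD, cut at about 13% in these data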;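 note: forskolin and galanin both at EC90 stimulate the cells; cAMP rise reported by CNG channel membrane potential dye signal; 0% = forskolin plus galanin with DMSO and 100% = forskolin alone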
CHO parental Ca = counter-screen: ATP calcium response change in parental CHO cells. 0.63% of 330,000 active. inhibition, % at 5.6 µM. parental CHO-K1, ATP-induced calcium, Fluo-8 fluorescence. AID 463079;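 active = inhibition above that plate's mean sample inhibition plus 3 SD, cut at about 26% in these data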;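 note: 0% = ATP-challenged DMSO wells and 100% = DMSO wells without ATP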
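Test system: untransfected parental CHO cell line; also added: ATP stimulus; dosing: 5.6 µM, single dose; signal: calcium-sensitive Fluo-8 fluorescence; measure: percent inhibition of ATP-evoked calcium rise, normalized to controls; benchmarks: low control ATP plus DMSO, high control DMSO only; replication: one well per compound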
* = called active by the depositor; x = no result shown.

SMILES	GPR7 antag	OX1R antag-1	OX1R antag-2	GalR3 antag	CHO parental Ca
CCS(=O)(=O)N1CCC(C(=O)Nc2ccc(C(C)=O)cc2)CC1	-14	-10	1	-5	-3
C=CCN(c1ccccc1)S(=O)(=O)c1cccc(C(=O)NCC(c2cccs2)N2CCOCC2)c1 (stereo not given)	x	4	39*	0	-34
COc1ccc(C(=O)c2c(C(F)(F)F)oc3c2C(=O)c2ccccc2C3=O)cc1OC	6	-15	20	-3	-24
Cc1ccc(NC(=O)C2C(c3ccccc3)C2(Cl)Cl)c(C)c1 (stereo not given)	-16	10	77*	-2	7
CC(C)c1ccc(S(=O)(=O)Nc2ccc(SC(F)F)cc2)cc1	-8	-11	-2	-4	42*
CCCNC(=S)N1CCN(c2nc(-c3ccc(C)cc3)cs2)CC1	-10	1	32	-10	53*
COc1ccc(CNC(=O)c2cc3c(C)nc4ccccc4c3o2)c(OC)c1	0	-12	56*	x	57*
CCCOC(=O)c1ccc(OCC(O)CN2C(=O)NC(C)(C)C2=O)cc1 (stereo not given)	-8	-7	19	-4	99*
CC(C)N(C(=S)Nc1cccc(S(=O)(=O)N(C)C)c1)c1ccccc1	0	-4	12	2	-4
COC(=O)C1CCN(C(=O)/C=C/c2ccc3c(c2)OCO3)CC1	-12	-2	4	-8	-7
COCCNC(=O)CCC(=O)NNc1nc2ccccc2c2nc(-c3ccccc3)nn12	-15	6	72*	-4	-3
COCCCNC(=S)N1CCN(c2nc(-c3ccc(F)cc3)cs2)CC1	12	-7	24	-10	18
O=S(=O)(Nc1cccc(S(=O)(=O)N2CCOCC2)c1)c1cccs1	-5	-12	4	-2	-3
Cc1sc2ncnc(NCC(c3ccccc3)N(C)C)c2c1C (stereo not given)	1	-27	10	-7	-12
Cc1ccc(S(=O)(=O)N2[C@@H](c3ccc(Cl)cc3)C(C(=O)O)=CC[C@H]2c2ccc(Cl)cc2)cc1	x	12	58*	2	2
CN(C(=O)COC(=O)c1ccc(Br)c([N+](=O)[O-])c1)c1c(N)n(Cc2ccccc2)c(=O)[nH]c1=O	x	-11	28	-4	-4
C[C@H](CO)N1C[C@H](C)[C@@H](CN(C)C(=O)Nc2ccc(C(F)(F)F)cc2)OCc2cn(nn2)CCCC1=O	x	x	x	-6	x
Nc1ccc2c3c(cccc13)CC2	1	71*	13	-4	60*
O=C(NCc1cccnc1)/C(=C\c1ccc(-c2cccc(Cl)c2)o1)S(=O)(=O)c1ccccc1	20*	-15	16	-6	-12
CCC(=O)c1ccc(OCC(=O)OCC(=O)NC2CCCCCCC2)cc1	14	-7	2	-1	-5
CC(C)(C)NC(=O)CSc1nc2ccc(NC(=O)CSc3nnnn3Cc3ccccc3)cc2s1	-2	42	66	-4	37*
O=C(NCC(=O)N1CCN(Cc2ccccc2)CC1)c1ccc(Cl)cc1	-14	-16	18	1	-15
NC(=O)c1ncn([C@@H]2O[C@H](C(=O)N[C@H](Cc3c[nH]c4ccccc34)C(=O)N3CCN(C(=O)N4CCCCC4)CC3)[C@@H](O)[C@H]2O)n1	x	x	x	-1	x
COc1ccccc1P(=O)(Cc1ccccc1[N+](=O)[O-])c1ccccc1 (stereo not given)	17	-13	20	-14	-14
CON(Cc1ccccc1)S(=O)(=O)c1ccccc1Br	x	x	x	-8	x
SMILES	GPR7 antag	OX1R antag-1	OX1R antag-2	GalR3 antag	CHO parental Ca
CC1CCCC(NC(=O)COC(=O)/C=C/c2ccc(F)cc2)C1C (stereo not given)	x	-23	-1	-6	-2
COc1ccc2[nH]c(C(=O)N/N=C/c3ccccc3OC)cc2c1	15	-3	56*	0	-6
COC(=O)c1c(C)oc2ccc(NS(=O)(=O)c3cccs3)cc12	-15	-3	40*	-5	9
COc1ccc(NC(=O)c2cc(-c3cc(C)cc(C)c3O)n[nH]2)cc1Cl	2	8	79*	-2	15
CCOc1ccc(S(=O)(=O)NCCC(=O)NCc2ccncc2)cc1	x	0	11	-4	-6
CCOC(=O)c1ccc[n+](CC(=O)c2ccccc2)c1	0	-36	29	2	-7
CSC1=C(C#N)C(c2ccccc2Cl)C(C(=O)c2cccs2)C(O)(C(F)(F)F)N1 (stereo not given)	-1	21	62*	-11	3
Cc1ccccc1OCCNc1cc(N2CCCCC2)ccc1[N+](=O)[O-]	-3	-4	18	-4	37*
O=C1[C@H]2[C@@H](c3ccc(C(F)(F)F)cc3)N[C@]3(CCCN(Cc4ccco4)C3=O)[C@H]2C(=O)N1Cc1ccccc1	x	x	x	0	x
Cc1cc(O)cc(=O)n1-c1cc(Cl)cc(Cl)c1	x	x	x	-6	x
O=C(Nc1ncccn1)c1ccc([N+](=O)[O-])cc1	-2	-12	58*	-1	-10
COc1ccc2[nH]c3c(c2c1)CCN1C(=O)C(CC(=O)NCCCn2ccnc2)C[C@H](C(=O)N(C(C)C)C(C)C)[C@@]31C (stereo not given in full)	x	-5	12	-2	-17
O=C1COc2ccc(C(=O)COc3ccc(Cl)cc3Br)cc2N1	x	-23	17	-3	-9
Cc1cc(/C=N/Nc2nc(N)ncc2[N+](=O)[O-])c(C)n1-c1ccccc1F	-3	-37	44*	x	-34
Cc1ccc(Oc2ccc(Oc3ccc(C)cc3)nn2)cc1	-5	-10	12	-3	27*
O=C(CN1C(=O)C2CCCCC2C1=O)Nc1cc(C(F)(F)F)ccc1N1CCCC1 (stereo not given)	x	-31	14	-6	-22
Cc1cc(C)n2nc(C(=O)N/N=C/c3cccs3)nc2n1	-5	-19	35*	-9	-3
Cc1ccc(C(C(=O)NCc2ccccc2)N(Cc2cccs2)C(=O)c2ccc3c(c2)OCCO3)cc1 (stereo not given)	-14	13	58*	-5	6
CCOc1ccc(Nc2oc(-c3cccs3)nc2C#N)cc1	-16	19	57*	-10	4
O=C(N[C@H](Cc1ccccc1)C(=O)NCCCN1CCCC1=O)[C@H]1O[C@@H](n2ccc(=O)[nH]c2=O)[C@H](O)[C@@H]1O	x	x	x	-8	x
CCCCC(=O)Nc1nc2ccc3nc(C)sc3c2s1	-12	-11	52*	-2	-18
COc1cc(C)ccc1OCCOCCOc1ccc(C)cc1[N+](=O)[O-]	1	-25	15	2	-16
CC1Sc2ccc(S(=O)(=O)N3CCC(C(=O)NCc4ccc(Cl)cc4)CC3)cc2NC1=O (stereo not given)	13	-6	5	0	2
CCN(CC)c1ccc2cc(-c3nnc(-c4ccncc4)o3)c(=O)oc2c1	41*	x	x	0	x
Cc1cc(Br)ccc1NC(=O)CN1C(=O)C2C3CC(c4ccccc4)C(C3)C2C1=O (stereo not given)	21	40	10	-6	31*
COc1ccc(NC(=O)CN(C2CCCCC2)S(C)(=O)=O)cc1OC	7	-19	5	-1	-14
COC1=CC(=O)c2ccccc2C1=O	x	9	92*	x	-3
CCOC(=O)/C(C#N)=C/c1c[nH]c2ccccc12	-7	-5	51*	-3	-4
